Measured values from PubChem BioAssay AID651753 (Broad Institute, 2012).
Values joined by “and” are separate entries in the source; they are usually repeats but may differ in a detail not shown here. Equal entries are not always repeated. Active and inactive are the calls of the source.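 How the source made its calls: active means falling-signal curve whose AC50 is no more than twice the top valid dose; inconclusive means flat fit with moderate inhibition, or poor fit; inactive means the rest.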

system: not listed separately; experiment: MITF transcriptional reporter suppression – cell-based, SK-MEL-5, luciferase, dry powder, set 10, dose response (AID 651753); details: SK-MEL-5 TRPM1-promoter luciferase, luminescence, 24 h; at 35 µM (top of the series)
Procedure, shortened: (§1)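 Times: 24 h compound exposure at 37 °C, added day after seeding / System: SK-MEL-5 melanoma cells, stable TRPM1 promoter-driven luciferase reporter / Medium: DMEM lacking phenol red, plus 10% heat-inactivated FBS / Detection: Steady-Glo luciferase luminescence after 5 min room-temperature incubation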

Row | Compound | activity change, negative = inhibition
1 | Cc1ccc(NC2=CC(=O)c3ccccc3C2=O)cc1 | 76.9% (inactive)

system: SK-MEL-5 TRPM1-promoter luciferase, luminescence, 24 h; experiment: as above; details: not given
Procedure, shortened: as §1

Row | Compound | AC50
2 | COC1=C(NS(=O)(=O)c2ccccc2)C(=O)c2ccccc2C1=O | 8.13 µM
3 | NS(=O)(=O)c1ccc(NC2=CC(=O)c3ccccc3C2=O)cc1 | 0.651 µM and 0.229 µM
4 | O=C1C(Nc2cccc(Cl)c2)=C(N2CCCC2)C(=O)c2ccccc21 | > 70 µM (inactive)
5 | CC(C)N1CCN(C2=C(Nc3ccc(F)cc3F)C(=O)c3ccccc3C2=O)CC1 | 12.6 µM
6 | CC(C)N1CCN(C2=C(Nc3ccc(F)cc3)C(=O)c3ccccc3C2=O)CC1 | 29.2 µM
7 | CN1CCN(C2=C(Nc3ccc(F)cc3F)C(=O)c3ccccc3C2=O)CC1 | 13.1 µM
8 | O=C1C(Nc2ccc(Br)cc2)=C(N2CCCCC2)C(=O)c2ccccc21 | 19.2 µM
9 | Cc1ccc(NC2=CC(=O)c3ccccc3C2=O)cc1 | 3.13 µM
10 | O=C1C=C(Nc2ccccc2)C(=O)c2ccccc21 | 3.89 µM
11 | O=C1C(Nc2ccc(F)cc2)=C(N2CCCCC2)C(=O)c2ccccc21 | 18.5 µM
12 | NC1=CC(=O)c2ccccc2C1=O | 1.39 µM
13 | CCN1CCN(C2=C(Nc3ccc(F)cc3F)C(=O)c3ccccc3C2=O)CC1 | 11.4 µM
14 | COc1ccc(NC2=C(N3CCCCC3)C(=O)c3ccccc3C2=O)cc1 | 17.2 µM
15 | O=C1C=C(Nc2ccc([N+](=O)[O-])c(C(F)(F)F)c2)C(=O)c2ccccc21 | 0.718 µM
16 | O=C(NC1=C(N2CCN(c3ccccc3)CC2)C(=O)c2ccccc2C1=O)c1ccccc1 | > 70 µM (inactive)
17 | O=C1C(Nc2ccc(Cl)cc2)=C(N2CCCC2)C(=O)c2ccccc21 | > 70 µM (inactive)
